# Measured values taken from ChEMBL document CHEMBL3259629, “Discovery and optimization of piperidyl-1,2,3-triazole ureas as potent, selective, and in vivo-active inhibitors of α/β-hydrolase domain containing 6 (ABHD6)” (J Med Chem, 2013).
# Activity calls are given as the source filed them. The rule behind the calls is not given here.
# Experiments:
# [1] = system: Mus musculus; test: In vivo inhibition of FAAH in C57Bl/6 mouse brain at =>10 mg/kg, po after 4 hrs by FP-rhodamine/HT-10-labelled gel-based competitive assay
# [2] = system: Mus musculus; test: In vivo inhibition of ABHD6 in C57Bl/6 mouse liver at 0.1 mg/kg, ip after 4 hrs by HT-10-labelled gel-based competitive ABPP assay; assay type: functional; conditions: C57Bl/6, Liver, route intraperitoneal
# Summary of the method: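 C57Bl/6 mice dosed i.p. (18:1:1 v/v/v saline/ethanol/PEG40, 10 μL g⁻¹) across 0.1–1 mg kg⁻¹; after 4 hr, anesthetized with isoflurane, euthanized, liver membrane fraction isolated (Dounce homogenization in PBS pH 7.5, 1,400 × g then 100,000 × g spin). Proteome labeled with HT-01 (1 μM, 30 min, 37 °C), SDS-PAGE, in-gel fluorescence; ABHD6 activity versus vehicle.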
# [3] = system: Mus musculus; test: In vivo inhibition of ABHD6 in C57Bl/6 mouse liver at 1 mg/kg, ip after 4 hrs by HT-10-labelled gel-based competitive ABPP assay; assay type: functional, organism-based; set-up: dose 1 mg/kg
# Summary of the method: (§1)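 C57Bl/6 mice dosed i.p. at 0.1, 0.5 or 1 mg kg⁻¹ in 18:1:1 saline/ethanol/PEG40 (ethoxylated castor oil), 10 μL g⁻¹. Killed after 4 hr under isoflurane by cervical dislocation. Brain and liver membrane fractions (100,000 × g) labelled with FP-rhodamine or HT-01 (1 μM, 30 min, 37 °C), then SDS-PAGE and in-gel fluorescence scanning. Liver ABHD6 read from HT-01 gels.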
# [4] = target: T1, Fatty-acid amide hydrolase 1 (Mus musculus) (UniProt O08914); test: Inhibition of mouse brain FAAH at 10 uM after 30 mins by FP-rhodamine ABPP-based SDS-PAGE analysis relative to control
# T1 sequence (whole entry): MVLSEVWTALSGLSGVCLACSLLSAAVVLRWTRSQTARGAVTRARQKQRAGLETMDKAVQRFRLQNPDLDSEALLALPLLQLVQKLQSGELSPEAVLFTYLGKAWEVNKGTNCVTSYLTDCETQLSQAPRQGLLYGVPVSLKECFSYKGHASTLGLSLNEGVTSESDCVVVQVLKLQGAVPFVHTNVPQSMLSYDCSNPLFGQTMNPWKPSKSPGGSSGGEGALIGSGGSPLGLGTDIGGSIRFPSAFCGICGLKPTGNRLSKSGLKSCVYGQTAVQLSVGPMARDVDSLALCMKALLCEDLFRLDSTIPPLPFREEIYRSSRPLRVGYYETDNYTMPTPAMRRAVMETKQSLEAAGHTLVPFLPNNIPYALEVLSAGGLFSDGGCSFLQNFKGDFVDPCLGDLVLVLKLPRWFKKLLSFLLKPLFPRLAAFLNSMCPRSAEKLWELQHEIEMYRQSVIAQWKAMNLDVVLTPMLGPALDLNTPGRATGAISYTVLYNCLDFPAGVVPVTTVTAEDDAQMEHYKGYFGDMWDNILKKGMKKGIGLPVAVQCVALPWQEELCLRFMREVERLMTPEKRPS
# [5] = system: Mus musculus; test: In vivo inhibition of carboxylesterase-1 in C57Bl/6 mouse liver at 0.1 to 1 mg/kg, ip after 4 hrs by FP-rhodamine-labelled gel-based competitive ABPP assay; assay type: functional, organism-based
# Summary of the method: as §1
# [6] = system: Mus musculus; test: In vivo inhibition of MGLL in C57Bl/6 mouse liver and bain at 0.1 to 1 mg/kg, ip after 4 hrs by FP-rhodamine-labelled gel-based competitive ABPP assay; assay type: functional, organism-based
# Summary of the method: as §1
# [7] = system: Mus musculus; test: In vivo inhibition of ABHD6 in C57Bl/6 mouse liver at 20 mg/kg, ip after 4 hrs by FP-rhodamine/HT-10-labelled gel-based competitive assay; assay type: functional, organism-based; set-up: dose 20 mg/kg
# Summary of the method: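 C57Bl/6 mice dosed i.p. at 1–40 mg kg⁻¹ in 18:1:1 saline/ethanol/PEG40, 10 μL g⁻¹, for 4 hr, then killed. Brain and liver membrane proteomes labelled with FP-rhodamine or HT-01 (1 μM, 30 min, 37 °C) and resolved by SDS-PAGE with in-gel fluorescence scanning.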
# [8] = system: Mus musculus; test: In vivo inhibition of FAAH in C57Bl/6 mouse liver and bain at 0.1 to 1 mg/kg, ip after 4 hrs by FP-rhodamine-labelled gel-based competitive ABPP assay; assay type: functional, organism-based
# Summary of the method: as §1
# [9] = system: Mus musculus; test: In vivo inhibition of carboxylesterase-1 in C57Bl/6 mouse brain at 0.1 to 1 mg/kg, ip after 4 hrs by FP-rhodamine-labelled gel-based competitive ABPP assay; assay type: functional, organism-based
# Summary of the method: as §1
# [10] = target: T2, Neutral cholesterol ester hydrolase 1 (Mus musculus) (UniProt Q8BLF1); conditions: Neuro2a, 3 nM
# T2 sequence (whole entry): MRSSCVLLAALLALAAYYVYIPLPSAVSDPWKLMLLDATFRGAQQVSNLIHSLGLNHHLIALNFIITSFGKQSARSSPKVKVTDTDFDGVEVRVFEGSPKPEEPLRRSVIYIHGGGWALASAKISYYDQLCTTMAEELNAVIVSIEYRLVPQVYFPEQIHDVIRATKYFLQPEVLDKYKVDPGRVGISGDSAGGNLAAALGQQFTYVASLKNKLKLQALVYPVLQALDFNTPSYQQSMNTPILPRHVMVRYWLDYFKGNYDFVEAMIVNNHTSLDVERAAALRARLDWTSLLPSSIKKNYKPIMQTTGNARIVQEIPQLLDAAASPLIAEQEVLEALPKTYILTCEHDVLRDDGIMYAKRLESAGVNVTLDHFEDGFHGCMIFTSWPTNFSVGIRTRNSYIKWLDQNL
# [11] = target: T3, Monoacylglycerol lipase ABHD6 (Mus musculus, UniProt Q8R2Y0); test: Inhibition of recombinant mouse ABHD6 expressed in HEK293T using 2-arachidonoylglycerol preincubated for 30 mins followed by substrate addition measured after 30 mins by LC-MS analysis
# T3 sequence (Q8R2Y0 whole entry): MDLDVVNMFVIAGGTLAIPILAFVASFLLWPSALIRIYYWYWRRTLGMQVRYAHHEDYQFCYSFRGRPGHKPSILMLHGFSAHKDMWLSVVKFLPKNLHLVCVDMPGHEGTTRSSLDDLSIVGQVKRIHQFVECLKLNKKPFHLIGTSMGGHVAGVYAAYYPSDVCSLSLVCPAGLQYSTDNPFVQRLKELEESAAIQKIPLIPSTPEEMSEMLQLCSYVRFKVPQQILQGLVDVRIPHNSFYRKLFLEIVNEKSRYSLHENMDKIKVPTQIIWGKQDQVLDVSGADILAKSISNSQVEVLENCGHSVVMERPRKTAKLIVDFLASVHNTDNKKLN
# [12] = target: Acyl-protein thioesterase 1 (Mus musculus) (UniProt P97823); test: Inhibition of FP-rhodamine-labelled recombinant mouse LYPLA1 at 10 uM preincubated for 30 mins followed by FP-rhodamine labelling measured after 30 mins by gel-based competitive ABPP assay
# [13] = target: T3, Monoacylglycerol lipase ABHD6
# [14] = target: Acyl-protein thioesterase 2 (Mus musculus) (UniProt Q9WTL7); test: Inhibition of FP-rhodamine-labelled recombinant mouse LYPLA2 at 10 uM preincubated for 30 mins followed by FP-rhodamine labelling measured after 30 mins by gel-based competitive ABPP assay
# Chain of Acyl-protein thioesterase 2 (Mus musculus) (Q9WTL7 whole entry): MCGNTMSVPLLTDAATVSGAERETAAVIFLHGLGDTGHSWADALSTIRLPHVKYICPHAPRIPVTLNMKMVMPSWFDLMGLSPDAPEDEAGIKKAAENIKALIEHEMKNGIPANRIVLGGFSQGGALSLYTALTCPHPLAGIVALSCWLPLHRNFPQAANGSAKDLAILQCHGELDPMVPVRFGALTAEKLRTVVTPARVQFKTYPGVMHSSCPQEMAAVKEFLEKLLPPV
# Chain of Acyl-protein thioesterase 1 (Mus musculus) (P97823 whole entry): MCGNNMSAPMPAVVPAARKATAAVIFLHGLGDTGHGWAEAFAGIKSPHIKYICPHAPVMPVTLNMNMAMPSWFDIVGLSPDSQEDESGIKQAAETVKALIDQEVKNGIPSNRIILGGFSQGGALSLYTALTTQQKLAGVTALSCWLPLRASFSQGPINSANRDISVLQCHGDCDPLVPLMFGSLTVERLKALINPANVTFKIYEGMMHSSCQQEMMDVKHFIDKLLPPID
Structure (SMILES),inhibition [1],inhibition in vivo at 0.1 mg/kg [2] [%],inhibition [3],inhibition [4],inhibition [5],inhibition [6],inhibition [7],inhibition [8],inhibition [9],inhibition [10] [%],IC50 ([11]; hek-293t) [nM],inhibition [12],IC50 [13] [nM],inhibition [14],IC50 [11] [nM]
O=C(O)c1cccc(-c2ccc(-c3cn(C(=O)N4CCCCC4Cc4ccccc4)nn3)cc2)c1 (racemic),Active,80,Active,Active,inactive,inactive,Active,inactive,inactive,< 50,–,–,–,–,–
O=C(N1CCCCC1c1ccccc1)n1cc(-c2ccc(-c3cccc(CO)c3)cc2)nn1 (racemic),Active,80,Active,Active,Active,–,Active,–,Active,< 50,15.1,Active,0.24,Active,–
O=C(c1cccc(-c2ccc(-c3cn(C(=O)N4CCCCC4c4ccccc4)nn3)cc2)c1)N1CCCCC1 (racemic),–,–,–,–,–,–,Active,–,–,< 50,–,Active,–,Active,13.6
